In ChEMBL document CHEMBL3124843, “Synthesis, cytostatic, antimicrobial, and anti-HCV activity of 6-substituted 7-(het)aryl-7-deazapurine ribonucleosides” (J Med Chem, 2014):
Activity calls are given as the source filed them. No rule for the calls is given here.

Experiments:
HepG2 = experiment: Antiproliferative activity against human HepG2 cells after 72 hrs by XTT assay; format: functional, cell-based; settings: HepG2, 72 h
Enterococcus faecalis = experiment: Antibacterial activity against Enterococcus faecalis CCM 4224 after 24 hrs; format: functional, organism-based
CCRF-CEM [1] = experiment: Inhibition of RNA synthesis in human CCRF-CEM cells assessed as BrU-positive cells at IC50 after 24 hrs by propidium iodide staining-based flow cytometric analysis (reference value: 43.3%); format: functional; design: scale not given: the % may be the effect or the level left
Staphylococcus aureus [2] = experiment: Antibacterial activity against Staphylococcus aureus CCM 3953 after 24 hrs; format: functional, organism-based
Pichia kudriavzevii = experiment: Antifungal activity against Candida crusei after 48 hrs; format: functional, organism-based
CCRF-CEM [3] = experiment: Mitotic arrest in human CCRF-CEM cells assessed as pH3Ser10-positive cells at IC50 after 24 hrs by propidium iodide staining-based flow cytometric analysis (reference value: 1.4%); format: functional
CCRF-CEM [4] = experiment: Cell cycle arrest in human CCRF-CEM cells assessed as accumulation at sub-G1 phase at IC50 after 24 hrs by propidium iodide staining-based flow cytometric analysis (reference value: 9.6%); format: functional
Escherichia coli [5] = experiment: Antibacterial activity against multi-resistant Escherichia coli C/16702 after 24 hrs; format: functional, organism-based
[6] = Antiproliferative activity against human HeLaS3 cells after 72 hrs by XTT assay; format: functional, cell-based; settings: HeLa S3, 72 h
Outline: (§1)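 Antiproliferative test on HL-60 promyelocytic leukemia and HeLa S3 cervical carcinoma cells growing in liquid suspension.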

HCT-116 [7] = experiment: Cytostatic activity against human HCT116 cells after 72 hrs by MTT assay; format: functional, cell-based; settings: HCT-116, 72 h
Outline: (§2)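 IC50 is the concentration that cuts cell growth by 50%, read by quantitative metabolic MTT staining after a 3-day treatment. The resistant sublines were made by raising the concentration of the cytotoxic drug step by step. CEM-DNR-bulk (daunorubicin-selected) stably overexpresses mrp-1. K562-TAX (paclitaxel-selected) expresses only mdr-1. HCT116p53−/− carries null p53 alleles. BJ and MRC-5 are nonmalignant fibroblasts.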

HCT-116 [8] = experiment: Cytostatic activity against p53-deficient human HCT116 cells after 72 hrs by MTT assay; format: functional, cell-based; settings: HCT-116, 72 h; outline: as §2
Hepatitis C virus [9] = experiment: Antiviral activity against Hepatitis C virus subtype 1b infected in human HuH7 cells; format: functional, organism-based, Hepacivirus hominis; settings: genotype 1b, Huh-7
HL-60 = experiment: Antiproliferative activity against human HL60 cells after 72 hrs by XTT assay; format: functional, cell-based; settings: HL-60, 72 h; outline: as §1
[10] = Cytotoxicity against human HuH7 cells infected with Hepatitis C virus subtype 1b; format: cell-based, Huh-7
MRC5 = experiment: Cytostatic activity against human MRC5 cells after 72 hrs by MTT assay; format: ADME, cell-based; settings: MRC5, 72 h; outline: as §2
[11] = Cytotoxicity against human HuH7 cells infected with Hepatitis C virus subtype 2a; format: cell-based, Huh-7
Pseudomonas aeruginosa [12] = experiment: Antibacterial activity against multi-resistant Pseudomonas aeruginosa A/16575 after 24 hrs; format: functional, organism-based
K562 [13] = experiment: Cytostatic activity against paclitaxel-resistant human K562 cells after 72 hrs by MTT assay; format: functional, cell-based; settings: K562, 72 h; outline: as §2
Escherichia coli [14] = experiment: Antibacterial activity against Escherichia coli CCM 3954 after 24 hrs; format: functional, organism-based
Candida tropicalis = experiment: Antifungal activity against Candida tropicalis after 48 hrs; format: functional, organism-based
[15] = tested on: Staphylococcus haemolyticus; experiment: Antibacterial activity against methicillin-resistant Staphylococcus haemolyticus A/16568 after 24 hrs; format: functional, organism-based
Hepatitis C virus [16] = experiment: Antiviral activity against Hepatitis C virus subtype 2a infected in human HuH7 cells; format: functional, organism-based, Hepacivirus hominis; settings: genotype 2a, Huh-7
BJ = experiment: Cytostatic activity against human BJ cells after 72 hrs by MTT assay; format: ADME, cell-based; outline: as §2
Pseudomonas aeruginosa [17] = experiment: Antibacterial activity against Pseudomonas aeruginosa CCM 3955 after 24 hrs; format: functional, organism-based
Candida albicans = experiment: Antifungal activity against Candida albicans after 48 hrs; format: functional, organism-based
[18] = Cytostatic activity against human CEM-DNR-bulk cells after 72 hrs by MTT assay; format: functional, cell-based; outline: as §2
CCRF-CEM [19] = experiment: Cytostatic activity against human CCRF-CEM cells after 72 hrs by MTT assay; format: functional, cell-based; outline: as §2
A549 = experiment: Cytostatic activity against human A549 cells after 72 hrs by MTT assay; format: functional, cell-based; settings: A549, 72 h; outline: as §2
Staphylococcus aureus [20] = experiment: Antibacterial activity against methicillin-resistant Staphylococcus aureus MRSA 4591 after 24 hrs; format: functional, organism-based
K562 [21] = experiment: Cytostatic activity against human K562 cells after 72 hrs by MTT assay; format: functional, cell-based; settings: K562, 72 h; outline: as §2
Candida parapsilosis = experiment: Antifungal activity against Candida parapsilosis after 48 hrs; format: functional, organism-based

SMILES | IC50 (HepG2) [µM] | Activity (Enterococcus faecalis) | Activity (Staphylococcus aureus [2]) | Activity (Pichia kudriavzevii) | Activity (CCRF-CEM [3]) [%] | Activity (Escherichia coli [5]) | IC50 [6] [µM] | IC50 (HCT-116 [7]) [µM] | IC50 (HCT-116 [8]) [µM] | EC50 (Hepatitis C virus [9]) [µM] | IC50 (HL-60) [µM] | CC50 [10] [µM] | IC50 (MRC5) [µM] | CC50 [11] [µM] | Activity (Pseudomonas aeruginosa [12]) | IC50 (K562 [13]) [µM] | Activity (Escherichia coli [14]) | Activity (Candida tropicalis) | Activity [15] | EC50 (Hepatitis C virus [16]) [µM] | also measured
COc1ncnc2c1c(-c1ccsc1)cn2[C@@H]1O[C@H](CO)[C@@H](O)[C@H]1O | 0.43 | inactive | inactive | inactive | 2.9 | inactive | 3.35 | 0.12 | 0.14 | 0.55 | 0.13 | > 44 | 75.3 | > 44 | inactive | 3.45 | inactive | inactive | inactive | > 44 | Activity (CCRF-CEM [1]): 0.5%; Activity (CCRF-CEM [4]): 75%; IC50 (BJ): 64.3 µM; Activity (Pseudomonas aeruginosa [17]): inactive; Activity (Candida albicans): inactive; IC50 [18]: 7.64 µM; IC50 (CCRF-CEM [19]): 2.57 µM; IC50 (A549): 5.17 µM; Activity (Staphylococcus aureus [20]): inactive; IC50 (K562 [21]): 0.09 µM; Activity (Candida parapsilosis): inactive
CNc1ncnc2c1c(-c1ccco1)cn2[C@@H]1O[C@H](CO)[C@@H](O)[C@H]1O | 0.85 | inactive | inactive | inactive | 1.4 | inactive | 5 | 0.23 | 0.44 | 0.06 | 0.62 | > 44 | 90.8 | > 44 | inactive | 15.1 | inactive | inactive | inactive | 0.14 | Activity (CCRF-CEM [1]): 1%; IC50 (BJ): 5.04 µM; Activity (Pseudomonas aeruginosa [17]): inactive; Activity (Candida albicans): inactive; IC50 [18]: > 20 µM; IC50 (CCRF-CEM [19]): 0.18 µM; IC50 (A549): 2.57 µM; Activity (Staphylococcus aureus [20]): inactive; IC50 (K562 [21]): 0.22 µM; Activity (Candida parapsilosis): inactive
COc1ncnc2c1c(-c1ccco1)cn2[C@@H]1O[C@H](CO)[C@@H](O)[C@H]1O | 0.3 | inactive | inactive | inactive | 1.4 | inactive | 1.02 | 0.04 | 0.04 | 0.02 | 0.1 | > 44 | 1.7 | > 44 | inactive | 0.38 | inactive | inactive | inactive | 0.03 | Activity (CCRF-CEM [4]): 6.8%; IC50 (BJ): 0.43 µM; Activity (Pseudomonas aeruginosa [17]): inactive; Activity (Candida albicans): inactive; IC50 [18]: 0.16 µM; IC50 (CCRF-CEM [19]): 0.02 µM; IC50 (A549): 0.03 µM; Activity (Staphylococcus aureus [20]): inactive; IC50 (K562 [21]): 0.06 µM; Activity (Candida parapsilosis): inactive
COc1ncnc2c1c(I)cn2[C@@H]1O[C@H](CO)[C@@H](O)[C@H]1O | > 20 | inactive | inactive | inactive | 0.9 | inactive | 14.3 | > 20 | > 20 | > 44 | 2.3 | > 44 | 63 | > 44 | inactive | 14.8 | inactive | inactive | inactive | > 44 | Activity (CCRF-CEM [1]): 0.2%; Activity (CCRF-CEM [4]): 6%; IC50 (BJ): 91 µM; Activity (Pseudomonas aeruginosa [17]): inactive; Activity (Candida albicans): inactive; IC50 [18]: > 20 µM; IC50 (CCRF-CEM [19]): 1.15 µM; IC50 (A549): > 20 µM; Activity (Staphylococcus aureus [20]): inactive; IC50 (K562 [21]): > 20 µM; Activity (Candida parapsilosis): inactive
CN(C)c1ncnc2c1c(-c1ccsc1)cn2[C@@H]1O[C@H](CO)[C@@H](O)[C@H]1O | > 20 | inactive | inactive | inactive | 0.7 | inactive | > 15 | > 20 | > 20 | 38.4 | 1.92 | > 44 | > 100 | > 44 | inactive | > 20 | inactive | inactive | inactive | > 44 | Activity (CCRF-CEM [1]): 0.7%; Activity (CCRF-CEM [4]): 6.8%; IC50 (BJ): > 100 µM; Activity (Pseudomonas aeruginosa [17]): inactive; Activity (Candida albicans): inactive; IC50 [18]: > 20 µM; IC50 (CCRF-CEM [19]): 3.48 µM; IC50 (A549): > 20 µM; Activity (Staphylococcus aureus [20]): inactive; IC50 (K562 [21]): 0.53 µM; Activity (Candida parapsilosis): inactive
CN(C)c1ncnc2c1c(I)cn2[C@@H]1O[C@H](CO)[C@@H](O)[C@H]1O | 13.9 | inactive | inactive | inactive | 1.3 | inactive | 0.19 | 0.09 | 0.12 | 0.69 | 0.05 | > 44 | 91.7 | > 44 | inactive | 0.05 | inactive | inactive | inactive | > 44 | Activity (CCRF-CEM [1]): 4.8%; Activity (CCRF-CEM [4]): 9.4%; IC50 (BJ): 45.7 µM; Activity (Pseudomonas aeruginosa [17]): inactive; Activity (Candida albicans): inactive; IC50 [18]: 0.1 µM; IC50 (CCRF-CEM [19]): 1.59 µM; IC50 (A549): 0.34 µM; Activity (Staphylococcus aureus [20]): inactive; IC50 (K562 [21]): 0.07 µM; Activity (Candida parapsilosis): inactive
CSc1ncnc2c1c(-c1ccco1)cn2[C@@H]1O[C@H](CO)[C@@H](O)[C@H]1O | 0.22 | inactive | inactive | inactive | 0.7 | inactive | 0.54 | 0.02 | 0.01 | 0.07 | 0.12 | 38.6 | 73.9 | > 44 | inactive | 0.21 | inactive | inactive | inactive | 0.05 | Activity (CCRF-CEM [1]): 5%; Activity (CCRF-CEM [4]): 7.9%; IC50 (BJ): 0.26 µM; Activity (Pseudomonas aeruginosa [17]): inactive; Activity (Candida albicans): inactive; IC50 [18]: 0.23 µM; IC50 (CCRF-CEM [19]): 0.05 µM; IC50 (A549): 0.05 µM; Activity (Staphylococcus aureus [20]): inactive; IC50 (K562 [21]): 0.04 µM; Activity (Candida parapsilosis): inactive
COc1ncnc2c1c(-c1ccoc1)cn2[C@@H]1O[C@H](CO)[C@@H](O)[C@H]1O | 0.29 | inactive | inactive | inactive | 1.6 | inactive | 1.79 | 0.11 | 0.13 | 0.33 | 0.15 | > 44 | 29.4 | > 44 | inactive | 2.82 | inactive | inactive | inactive | 8.28 | Activity (CCRF-CEM [1]): 0.7%; Activity (CCRF-CEM [4]): 8.5%; IC50 (BJ): 28.8 µM; Activity (Pseudomonas aeruginosa [17]): inactive; Activity (Candida albicans): inactive; IC50 [18]: > 20 µM; IC50 (CCRF-CEM [19]): 0.11 µM; IC50 (A549): 1.16 µM; Activity (Staphylococcus aureus [20]): inactive; IC50 (K562 [21]): 0.19 µM; Activity (Candida parapsilosis): inactive
